Laboratory results taken from ChEMBL document CHEMBL6092224, “The Discovery and Preclinical Profile of ALG-000184, a Prodrug of the Potent Hepatitis B Virus Capsid Assembly Modulator ALG-001075” (J Med Chem, 2024).
The source made the active and inactive calls. The calls are words filed in the database; no cut-off is given here.

Tests used:
[1] = Metabolic stability in dog liver microsomes assessed as half life at 1 uM incubated upto 60 mins in presence of NADPH; type: ADME, Canis lupus familiaris, Microsome
Method in brief: (§1)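 Compound at 1 μM incubated at 37 °C with liver microsomes of each species for 0, 15, 30 and 60 min, with and without NADPH; half-life determined.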

[2] = Mutagenicity in Salmonella […] by Ames test; type: toxicity; conditions: salmonella enterica subsp. enterica serovar typhimurium
[3] = Genotoxicity in human TK6 cells measured for 4 to 27 hrs by micronucleus test; type: toxicity, cell-based; conditions: time 4-27 hrs
Cytochrome P450 2C9 = Cytochrome P450 2C9 (Homo sapiens, UniProt P11712); assay: Inhibition of CYP2C9 in human liver microsomes in presence of NADPH; type: ADME, Microsome
Cytochrome P450 2C9, sequence (P11712 whole entry, canonical isoform): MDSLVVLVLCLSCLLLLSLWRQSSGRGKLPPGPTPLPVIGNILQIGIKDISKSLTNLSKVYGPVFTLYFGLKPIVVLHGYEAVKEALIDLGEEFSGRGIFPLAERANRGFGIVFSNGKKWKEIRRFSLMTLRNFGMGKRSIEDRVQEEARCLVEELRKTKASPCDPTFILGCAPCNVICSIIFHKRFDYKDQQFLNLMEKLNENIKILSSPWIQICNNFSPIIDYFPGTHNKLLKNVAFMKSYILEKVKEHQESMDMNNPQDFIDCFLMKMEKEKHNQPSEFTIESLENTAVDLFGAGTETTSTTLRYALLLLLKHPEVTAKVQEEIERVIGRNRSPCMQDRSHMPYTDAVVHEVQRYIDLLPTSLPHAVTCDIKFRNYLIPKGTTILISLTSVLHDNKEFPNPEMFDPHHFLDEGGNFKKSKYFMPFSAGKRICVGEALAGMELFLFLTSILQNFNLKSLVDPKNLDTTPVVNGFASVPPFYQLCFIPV
Method in brief: (§2)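 Pooled human liver microsomes with CYP isoform-specific probe substrates, in 100 mM potassium phosphate pH 7.4, 3 mM MgCl2 and 1 mM NADPH, at 37 °C. Final test ranges were 0.069–50 μM or 0.03–100 μM; IC50 was determined.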

[4] = Mutagenicity in Salmonella typhimurium TA100 by Ames test; type: toxicity; conditions: salmonella enterica subsp. enterica serovar typhimurium
[5] = Metabolic stability in dog plasma assessed as half life; type: ADME, cell-free, Canis lupus familiaris
Hepatitis B virus = assay: Antiviral activity against HBV genotype D infected in human HepG2.117 cells assessed as decrease in HBV DNA production by qPCR analysis; type: functional, organism-based
Method in brief: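 HepG2.117 cells (integrated genotype D HBV genome, Tet-off promoter; kept in 1 μg/mL doxycycline) were seeded at 20,000 cells/well and given serial compound dilutions (2% DMSO) for 3 days at 37 °C. Lysates were taken in 0.33% NP40. Intracellular HBV DNA was quantified by qPCR and EC50/EC90 derived. For serum shift, 40% human serum was present during incubation. Mean ± SEM, n=3 (serum) or 13.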

Cytochrome P450 2D6 = Cytochrome P450 2D6 (Homo sapiens, UniProt P10635); assay: Inhibition of CYP2D6 in human liver microsomes in presence of NADPH; type: ADME, Microsome; method in brief: as §2
Cytochrome P450 2D6, sequence (P10635 whole entry): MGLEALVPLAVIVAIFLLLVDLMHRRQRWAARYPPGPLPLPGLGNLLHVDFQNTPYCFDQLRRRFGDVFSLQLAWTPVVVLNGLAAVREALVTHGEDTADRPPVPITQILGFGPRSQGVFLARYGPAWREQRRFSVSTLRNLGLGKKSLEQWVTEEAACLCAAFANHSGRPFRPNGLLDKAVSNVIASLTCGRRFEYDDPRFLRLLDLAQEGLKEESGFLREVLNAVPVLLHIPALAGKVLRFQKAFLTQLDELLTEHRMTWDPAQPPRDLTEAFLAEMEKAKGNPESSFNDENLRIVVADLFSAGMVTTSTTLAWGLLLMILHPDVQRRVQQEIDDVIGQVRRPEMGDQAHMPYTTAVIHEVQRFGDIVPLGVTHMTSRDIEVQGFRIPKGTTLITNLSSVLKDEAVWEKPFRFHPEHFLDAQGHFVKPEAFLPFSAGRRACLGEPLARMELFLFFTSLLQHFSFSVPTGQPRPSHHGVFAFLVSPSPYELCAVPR

[6] = Metabolic stability in human plasma assessed as half life; type: ADME, cell-free
MDCKII-MDR1 = assay: Substrate activity at p-gp in MDCKII-MDR1 cells incubated for 150 mins; type: cell-based; conditions: Canis lupus familiaris
Method in brief: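 P-gp substrate test in MDR1-MDCK II and parental MDCK II cells, with or without the P-gp inhibitor GF120918, 150 min incubation. Parent compound run at 2 μM; prodrug at 2, 10 and 100 μM.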

Cytochrome P450 1A2 = Cytochrome P450 1A2 (Homo sapiens, UniProt P05177); assay: Inhibition of CYP1A2 in human liver microsomes in presence of NADPH; type: ADME, Microsome; method in brief: as §2
Cytochrome P450 1A2, sequence (P05177 whole entry): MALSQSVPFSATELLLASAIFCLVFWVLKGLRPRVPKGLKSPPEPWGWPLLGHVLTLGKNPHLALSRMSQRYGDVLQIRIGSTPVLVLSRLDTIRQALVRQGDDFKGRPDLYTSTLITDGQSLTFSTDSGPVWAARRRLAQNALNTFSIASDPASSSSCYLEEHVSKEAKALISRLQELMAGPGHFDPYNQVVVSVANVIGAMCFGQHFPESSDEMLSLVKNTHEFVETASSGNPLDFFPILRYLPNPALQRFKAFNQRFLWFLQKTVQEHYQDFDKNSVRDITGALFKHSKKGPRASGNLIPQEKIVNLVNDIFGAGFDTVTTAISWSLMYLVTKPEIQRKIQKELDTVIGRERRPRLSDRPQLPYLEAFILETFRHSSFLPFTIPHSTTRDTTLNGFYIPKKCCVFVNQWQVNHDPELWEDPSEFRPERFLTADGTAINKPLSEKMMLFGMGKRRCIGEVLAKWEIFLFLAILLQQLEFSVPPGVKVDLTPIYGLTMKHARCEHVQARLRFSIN

[7] = Metabolic stability in mouse liver microsomes assessed as half life at 1 uM incubated upto 60 mins in presence of NADPH; type: ADME, Microsome; method in brief: as §1
Cytochrome P450 2C8 = Cytochrome P450 2C8 (Homo sapiens, UniProt P10632); assay: Inhibition of CYP2C8 in human liver microsomes in presence of NADPH; type: ADME, Microsome; method in brief: as §2
[8] = Metabolic stability in Cynomolgous monkey liver microsomes assessed as half life at 1 uM incubated upto 60 mins in presence of NADPH; type: ADME, Macaca fascicularis, Microsome; conditions: cynomolgus monkey; method in brief: as §1
UGT1A1 = UGT1A1 (Homo sapiens, UniProt P22309); assay: Inhibition of recombinant human UGT1A1 at 10 uM in presence of UDPGA relative to control
Method in brief: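 Recombinant human UGT1A1 at 0.05 mg/mL with 5 mM UDPGA cofactor, 10 min incubation; test compound at single 10 μM concentration.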

[9] = biological target: Solute carrier organic anion transporter family member 1B1 (Homo sapiens, UniProt Q9Y6L6); assay: Inhibition of OATP1B1 (unknown origin) transfected in HEK293 cells; type: cell-based
Solute carrier organic anion transporter family member 1B1, sequence (Q9Y6L6 whole entry): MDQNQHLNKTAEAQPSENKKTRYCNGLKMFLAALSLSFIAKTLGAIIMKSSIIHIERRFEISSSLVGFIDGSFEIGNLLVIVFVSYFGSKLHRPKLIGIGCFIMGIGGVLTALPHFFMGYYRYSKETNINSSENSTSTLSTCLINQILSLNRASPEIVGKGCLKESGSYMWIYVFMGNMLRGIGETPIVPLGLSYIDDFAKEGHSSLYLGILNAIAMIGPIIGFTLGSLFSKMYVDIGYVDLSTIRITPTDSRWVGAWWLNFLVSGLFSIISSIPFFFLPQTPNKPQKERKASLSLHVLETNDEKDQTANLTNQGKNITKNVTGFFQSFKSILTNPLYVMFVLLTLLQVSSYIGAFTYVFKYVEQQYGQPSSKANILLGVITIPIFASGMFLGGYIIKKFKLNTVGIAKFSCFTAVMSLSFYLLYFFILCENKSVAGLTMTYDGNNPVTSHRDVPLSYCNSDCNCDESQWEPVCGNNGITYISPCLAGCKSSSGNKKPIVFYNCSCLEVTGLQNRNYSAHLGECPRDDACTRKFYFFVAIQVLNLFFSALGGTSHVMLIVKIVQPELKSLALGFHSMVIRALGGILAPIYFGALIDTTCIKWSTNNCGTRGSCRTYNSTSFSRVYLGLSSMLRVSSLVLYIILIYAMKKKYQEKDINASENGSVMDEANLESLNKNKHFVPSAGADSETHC
Method in brief: (§3)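 HEK-293 cells transfected with the uptake transporter; uptake of known probe substrates measured with test compound at eight concentrations (0.0229–50.0 μM or 0.0457–100 μM); inhibition at each concentration used to calculate IC50.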

[10] = biological target: Voltage-gated inwardly rectifying potassium channel KCNH2 (Homo sapiens, UniProt Q12809); assay: Inhibition of hERG expressed in mammalian cells at 10 uM by automated patch-clamp method; type: toxicity, cell-based
Voltage-gated inwardly rectifying potassium channel KCNH2, sequence (Q12809 whole entry): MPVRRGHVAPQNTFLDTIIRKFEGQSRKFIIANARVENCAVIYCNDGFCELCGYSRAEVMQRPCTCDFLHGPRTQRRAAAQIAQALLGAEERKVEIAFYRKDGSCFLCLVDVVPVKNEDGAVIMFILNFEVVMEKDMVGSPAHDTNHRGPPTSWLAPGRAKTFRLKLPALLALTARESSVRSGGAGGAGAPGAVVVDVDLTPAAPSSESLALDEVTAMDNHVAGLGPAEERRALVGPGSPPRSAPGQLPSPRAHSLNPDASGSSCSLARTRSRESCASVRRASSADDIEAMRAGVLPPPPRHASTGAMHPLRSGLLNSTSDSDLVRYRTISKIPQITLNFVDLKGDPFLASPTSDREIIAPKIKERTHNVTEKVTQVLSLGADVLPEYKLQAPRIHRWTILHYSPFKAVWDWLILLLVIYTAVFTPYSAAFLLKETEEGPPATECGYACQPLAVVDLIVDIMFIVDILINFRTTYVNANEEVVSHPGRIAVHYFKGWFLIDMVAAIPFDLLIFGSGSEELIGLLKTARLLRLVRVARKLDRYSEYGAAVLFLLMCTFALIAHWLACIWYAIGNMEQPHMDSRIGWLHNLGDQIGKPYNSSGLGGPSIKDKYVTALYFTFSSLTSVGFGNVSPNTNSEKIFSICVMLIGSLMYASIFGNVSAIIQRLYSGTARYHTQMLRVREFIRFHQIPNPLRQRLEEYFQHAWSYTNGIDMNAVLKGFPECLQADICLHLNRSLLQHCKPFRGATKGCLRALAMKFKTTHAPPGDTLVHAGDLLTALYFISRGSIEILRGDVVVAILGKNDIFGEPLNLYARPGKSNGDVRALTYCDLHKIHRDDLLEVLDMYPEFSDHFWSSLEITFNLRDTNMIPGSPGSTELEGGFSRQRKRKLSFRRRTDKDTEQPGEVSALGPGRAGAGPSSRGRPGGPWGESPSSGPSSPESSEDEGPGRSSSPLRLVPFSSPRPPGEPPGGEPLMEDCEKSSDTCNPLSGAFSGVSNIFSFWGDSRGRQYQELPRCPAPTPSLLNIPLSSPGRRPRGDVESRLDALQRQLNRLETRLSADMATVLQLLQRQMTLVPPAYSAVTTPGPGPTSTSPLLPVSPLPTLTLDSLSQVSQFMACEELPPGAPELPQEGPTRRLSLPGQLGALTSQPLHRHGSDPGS
Method in brief: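 Currents of hERG, Nav1.5 or Cav1.2 channels expressed in mammalian cells recorded by automated patch clamp (QPatch 48) at room temperature.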

Cytochrome P450 3A4 = Cytochrome P450 3A4 (Homo sapiens, UniProt P08684); assay: Inhibition of CYP3A4 in human liver microsomes in presence of NADPH; type: ADME, Microsome
Cytochrome P450 3A4, sequence (P08684 whole entry): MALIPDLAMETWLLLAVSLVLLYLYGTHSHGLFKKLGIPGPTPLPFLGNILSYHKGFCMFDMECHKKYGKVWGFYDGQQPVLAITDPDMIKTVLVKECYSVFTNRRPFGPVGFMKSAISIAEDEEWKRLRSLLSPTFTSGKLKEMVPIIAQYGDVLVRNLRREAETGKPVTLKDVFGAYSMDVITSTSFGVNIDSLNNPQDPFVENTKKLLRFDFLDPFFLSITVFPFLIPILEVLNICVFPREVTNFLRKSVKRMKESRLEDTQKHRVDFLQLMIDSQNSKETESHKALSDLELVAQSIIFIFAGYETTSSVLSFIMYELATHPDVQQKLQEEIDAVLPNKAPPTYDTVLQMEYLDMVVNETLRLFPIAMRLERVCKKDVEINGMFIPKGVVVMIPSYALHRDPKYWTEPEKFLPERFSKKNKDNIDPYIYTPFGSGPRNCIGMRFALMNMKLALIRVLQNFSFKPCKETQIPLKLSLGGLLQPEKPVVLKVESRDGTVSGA
Method in brief: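 Pooled human liver microsomes in 100 mM potassium phosphate pH 7.4, 3 mM MgCl2, 1 mM NADPH, 37 °C, with CYP3A4-specific probe substrate; test compound over 0.069–50 μM or 0.03–100 μM final, IC50 derived.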

[11] = Metabolic stability in Cynomolgous monkey plasma assessed as half life; type: ADME, cell-free, Macaca fascicularis; conditions: cynomolgus monkey
Cytochrome P450 2C19 = Cytochrome P450 2C19 (Homo sapiens, UniProt P33261); assay: Inhibition of CYP2C19 in human liver microsomes in presence of NADPH; type: ADME, Microsome; method in brief: as §2
Cytochrome P450 2C19, sequence (P33261 whole entry): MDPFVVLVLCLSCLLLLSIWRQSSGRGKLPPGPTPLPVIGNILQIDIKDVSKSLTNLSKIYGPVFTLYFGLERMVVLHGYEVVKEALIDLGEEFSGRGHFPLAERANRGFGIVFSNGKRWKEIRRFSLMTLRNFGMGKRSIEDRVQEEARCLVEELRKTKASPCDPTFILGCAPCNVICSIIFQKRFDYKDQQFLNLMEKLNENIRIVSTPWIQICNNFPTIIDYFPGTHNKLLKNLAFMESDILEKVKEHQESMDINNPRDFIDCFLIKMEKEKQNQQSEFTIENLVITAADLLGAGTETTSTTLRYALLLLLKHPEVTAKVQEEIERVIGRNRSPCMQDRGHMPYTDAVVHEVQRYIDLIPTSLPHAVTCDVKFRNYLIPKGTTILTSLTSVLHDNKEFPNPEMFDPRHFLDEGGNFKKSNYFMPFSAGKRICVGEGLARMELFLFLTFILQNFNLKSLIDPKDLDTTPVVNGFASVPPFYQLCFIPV

[12] = Metabolic stability in mouse plasma assessed as half life; type: ADME, cell-free
[13] = biological target: Solute carrier organic anion transporter family member 1B3 (Homo sapiens, UniProt Q9NPD5); assay: Inhibition of OATP1B3 (unknown origin) transfected in HEK293 cells; type: cell-based; method in brief: as §3
Solute carrier organic anion transporter family member 1B3, sequence (Q9NPD5 whole entry): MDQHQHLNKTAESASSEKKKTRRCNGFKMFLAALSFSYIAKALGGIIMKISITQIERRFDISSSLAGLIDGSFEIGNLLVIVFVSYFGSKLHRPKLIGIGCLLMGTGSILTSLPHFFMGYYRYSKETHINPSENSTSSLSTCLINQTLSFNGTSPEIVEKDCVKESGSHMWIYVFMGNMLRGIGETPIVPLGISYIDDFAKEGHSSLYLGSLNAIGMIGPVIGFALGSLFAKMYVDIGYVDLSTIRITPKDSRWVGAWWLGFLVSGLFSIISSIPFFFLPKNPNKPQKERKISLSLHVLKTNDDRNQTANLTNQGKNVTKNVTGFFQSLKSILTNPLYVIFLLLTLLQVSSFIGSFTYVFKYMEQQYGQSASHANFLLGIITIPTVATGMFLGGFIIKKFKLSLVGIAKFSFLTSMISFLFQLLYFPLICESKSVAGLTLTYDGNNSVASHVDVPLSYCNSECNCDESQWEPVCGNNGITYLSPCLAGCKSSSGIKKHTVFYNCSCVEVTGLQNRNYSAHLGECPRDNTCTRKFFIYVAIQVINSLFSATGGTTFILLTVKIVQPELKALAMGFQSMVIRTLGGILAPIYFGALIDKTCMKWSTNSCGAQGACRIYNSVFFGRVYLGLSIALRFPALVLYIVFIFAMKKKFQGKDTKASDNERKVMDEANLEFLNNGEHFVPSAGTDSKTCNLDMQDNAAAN

[14] = Metabolic stability in human liver microsomes assessed as half life at 1 uM incubated upto 60 mins in presence of NADPH; type: ADME, Microsome; method in brief: as §1
[15] = Mutagenicity in Salmonella typhimurium TA97a by Ames test; type: toxicity; conditions: salmonella enterica subsp. enterica serovar typhimurium
Cytochrome P450 2B6 = biological target: T1, Cytochrome P450 2B6 (Homo sapiens, UniProt P20813); assay: Inhibition of CYP2B6 in human liver microsomes in presence of NADPH; type: ADME, Microsome; method in brief: as §2
T1 sequence (P20813 whole entry): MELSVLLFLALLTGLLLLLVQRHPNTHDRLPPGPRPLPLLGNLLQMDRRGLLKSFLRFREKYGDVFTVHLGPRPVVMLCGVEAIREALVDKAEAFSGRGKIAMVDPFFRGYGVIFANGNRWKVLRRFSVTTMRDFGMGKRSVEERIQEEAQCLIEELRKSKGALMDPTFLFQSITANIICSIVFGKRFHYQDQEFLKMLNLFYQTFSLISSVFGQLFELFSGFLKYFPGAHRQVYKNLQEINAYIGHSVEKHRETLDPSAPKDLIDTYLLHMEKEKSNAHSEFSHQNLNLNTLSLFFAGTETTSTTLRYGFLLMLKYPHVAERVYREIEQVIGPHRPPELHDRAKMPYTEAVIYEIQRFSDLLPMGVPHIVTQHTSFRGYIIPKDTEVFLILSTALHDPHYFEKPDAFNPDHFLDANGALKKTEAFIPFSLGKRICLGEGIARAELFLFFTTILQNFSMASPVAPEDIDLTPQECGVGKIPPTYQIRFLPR

[16] = Mutagenicity in Salmonella typhimurium TA98 by Ames test; type: toxicity; conditions: salmonella enterica subsp. enterica serovar typhimurium
[17] = Metabolic stability in rat liver microsomes assessed as half life at 1 uM incubated upto 60 mins in presence of NADPH; type: ADME, Microsome; method in brief: as §1
[18] = Mutagenicity in Salmonella typhimurium TA1535 by Ames test; type: toxicity; conditions: salmonella enterica subsp. enterica serovar typhimurium
[19] = Metabolic stability in rat plasma assessed as half life; type: ADME, cell-free

| SMILES | half-life at 1 µM [1] [h] | Activity [2] | Activity [3] | IC50 (Cytochrome P450 2C9) [µM] | Activity [4] | half-life [5] [h] | EC50 (Hepatitis B virus) [µM] | IC50 (Cytochrome P450 2D6) [µM] | half-life [6] [h] | IC50 (Cytochrome P450 1A2) [µM] | half-life at 1 µM [7] [h] | IC50 (Cytochrome P450 2C8) [µM] | half-life at 1 µM [8] [h] | inhibition at 10 µM (UGT1A1) [%] | IC50 [9] [µM] | IC50 [10] [µM] | IC50 (Cytochrome P450 3A4) [µM] | half-life [11] [h] | IC50 (Cytochrome P450 2C19) [µM] | half-life [12] [h] | other results |
| --- | --- | --- | --- | --- | --- | --- | --- | --- | --- | --- | --- | --- | --- | --- | --- | --- | --- | --- | --- | --- | --- |
| C#CC1(NC(=O)C(=O)c2c(C)c(C(=O)Nc3ccc(F)c(C#N)c3)n(C)c2C)COC1 | > 1 | Non-toxic | Non-toxic | > 50 | Non-toxic | > 4 | 0.00063 | > 50 | > 4 | > 50 | > 1 | 48.6 | > 1 | 7.3 | > 11.8 | > 10 | > 50 | > 4 | > 50 | > 4 | EC90 (Hepatitis B virus): 0.00317 µM; Activity (MDCKII-MDR1): Active; IC50 [13]: > 11.8 µM; half-life at 1 µM [14]: > 1 h; Activity [15]: Non-toxic; IC50 (Cytochrome P450 2B6): > 50 µM; Activity [16]: Non-toxic; half-life at 1 µM [17]: > 1 h; Activity [18]: Non-toxic; half-life [19]: > 4 h |
| C#CC1(N(COP(=O)([O-])[O-])C(=O)C(=O)c2c(C)c(C(=O)Nc3ccc(F)c(C#N)c3)n(C)c2C)COC1.[Na+].[Na+] | > 1 | Non-toxic | Non-toxic | > 100 | Non-toxic | > 4 | 0.00145 | > 100 | > 4 | > 100 | > 1 | > 100 | > 1 | 11.2 | ~50 | > 300 | > 100 | > 4 | > 100 | > 4 | IC50 [13]: ~50 µM; half-life at 1 µM [14]: > 1 h; Activity [15]: Non-toxic; IC50 (Cytochrome P450 2B6): > 100 µM; Activity [16]: Non-toxic; half-life at 1 µM [17]: > 1 h; Activity [18]: Non-toxic; half-life [19]: > 4 h |
